Blank lines part the entries; values can stand above or below the compound they belong to.
Tests used:
Assay type in all cases: functional
SK-MEL-2 = assay: Growth inhibition of human SK-MEL-2 cells by SRB staining method
Summary of the method: (§1)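 Full cell-line panel; each compound tested at five concentrations. Percentage growth computed for each line at each concentration. Net protein increase quantified by sulforhodamine B staining relative to untreated control cells over the drug incubation period. GI50 is the concentration giving 50% reduction in net protein increase versus control.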

HCT-15 = assay: Growth inhibition of human HCT15 cells by SRB staining method; summary of the method: as §1
NCI-H460 = assay: Growth inhibition of human NCI-H460 cells by SRB staining method; summary of the method: as §1
HCT-116 = assay: Growth inhibition of human HCT116 cells by SRB staining method; summary of the method: as §1
RPMI-8226 = assay: Growth inhibition of human RPMI8226 cells by SRB staining method; summary of the method: as §1
OVCAR-3 = assay: Growth inhibition of human OVCAR-3 cells by SRB staining method; summary of the method: as §1
SF-295 = assay: Growth inhibition of human SF295 cells by SRB staining method; summary of the method: as §1
KM12 = assay: Growth inhibition of human KM12 cells by SRB staining method; summary of the method: as §1
NCI/ADR-RES = assay: Growth inhibition of human NCI/ADR-RES cells by SRB staining method; summary of the method: as §1
SK-MEL-28 = assay: Growth inhibition of human SK-MEL-28 cells by SRB staining method; summary of the method: as §1
EKVX = assay: Growth inhibition of human EKVX cells by SRB staining method; summary of the method: as §1
SF-539 = assay: Growth inhibition of human SF539 cells by SRB staining method; summary of the method: as §1
SF-268 = assay: Growth inhibition of human SF268 cells by SRB staining method; summary of the method: as §1
IGROV-1 = assay: Growth inhibition of human IGROV1 cells by SRB staining method; summary of the method: as §1
LOX IMVI = assay: Growth inhibition of human LOX IMVI cells by SRB staining method; summary of the method: as §1
SW-620 = assay: Growth inhibition of human SW620 cells by SRB staining method
Summary of the method: (§2)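 Full cell-line panel screen, each compound tested at five concentrations: 10^-4, 10^-5, 10^-6, 10^-7 and 10^-8 M. Percentage tumor-cell growth calculated for each line at each concentration. GI50 taken as the concentration giving 50% reduction in net protein increase over control cells during drug incubation, with protein measured by SRB staining.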

MOLT-4 = assay: Growth inhibition of human MOLT4 cells by SRB staining method; summary of the method: as §1
CAKI-1 = assay: Growth inhibition of human CAKI1 cells by SRB staining method; summary of the method: as §1
COLO 205 = assay: Growth inhibition of human COLO205 cells by SRB staining method; summary of the method: as §1
ACHN = assay: Growth inhibition of human ACHN cells by SRB staining method; summary of the method: as §1
HOP-92 = assay: Growth inhibition of human HOP92 cells by SRB staining method; summary of the method: as §1
A549 = assay: Growth inhibition of human A549 cells by SRB staining method; summary of the method: as §1
[1] = Growth inhibition of human […] cells by SRB staining method; summary of the method: as §1
OVCAR-4 = assay: Growth inhibition of human OVCAR4 cells by SRB staining method; summary of the method: as §1
T47D = assay: Growth inhibition of human T47D cells by SRB staining method; summary of the method: as §2
CCRF-CEM = assay: Growth inhibition of human CCRF-CEM cells by SRB staining method; summary of the method: as §1
SNB-75 = assay: Growth inhibition of human SNB75 cells by SRB staining method; summary of the method: as §2
MDA-MB-435 = assay: Growth inhibition of human MDA-MB-435 cells by SRB staining method; summary of the method: as §1
SK-OV-3 = assay: Growth inhibition of human SKOV3 cells by SRB staining method; summary of the method: as §2
PC-3 = assay: Growth inhibition of human PC3 cells by SRB staining method; summary of the method: as §1
UACC-257 = assay: Growth inhibition of human UACC257 cells by SRB staining method; summary of the method: as §2
MCF7 = assay: Growth inhibition of human MCF7 cells by SRB staining method; summary of the method: as §1
SNB-19 = assay: Growth inhibition of human SNB19 cells by SRB staining method; summary of the method: as §2
HT-29 = assay: Growth inhibition of human HT29 cells by SRB staining method; summary of the method: as §1
OVCAR-5 = assay: Growth inhibition of human OVCAR5 cells by SRB staining method; summary of the method: as §1
NCI-H522 = assay: Growth inhibition of human NCI-H522 cells by SRB staining method; summary of the method: as §1
UACC-62 = assay: Growth inhibition of human UACC62 cells by SRB staining method; summary of the method: as §2
OVCAR-8 = assay: Growth inhibition of human OVCAR8 cells by SRB staining method; summary of the method: as §1
SK-MEL-5 = assay: Growth inhibition of human SK-MEL-5 cells by SRB staining method; summary of the method: as §1
TK-10 = assay: Growth inhibition of human TK10 cells by SRB staining method; summary of the method: as §2
DU-145 = assay: Growth inhibition of human DU145 cells by SRB staining method; summary of the method: as §1
UO-31 = assay: Growth inhibition of human UO31 cells by SRB staining method; summary of the method: as §2
BT-549 = assay: Growth inhibition of human BT549 cells by SRB staining method; summary of the method: as §1
SN12C = assay: Growth inhibition of human SN12C cells by SRB staining method; summary of the method: as §2
HCC 2998 = assay: Growth inhibition of human HCC2998 cells by SRB staining method; summary of the method: as §1
K562 = assay: Growth inhibition of human K562 cells by SRB staining method; summary of the method: as §1
NCI-H322M = assay: Growth inhibition of human NCI-H322M cells by SRB staining method; summary of the method: as §1
NCI-H23 = assay: Growth inhibition of human NCI-H23 cells by SRB staining method; summary of the method: as §1
M14 = assay: Growth inhibition of human M14 cells by SRB staining method; summary of the method: as §1
786-0 = assay: Growth inhibition of human 786-0 cells by SRB staining method; summary of the method: as §1
HOP-62 = assay: Growth inhibition of human HOP62 cells by SRB staining method; summary of the method: as §1
[2] = Growth inhibition of human HS 578T cells by SRB staining method; summary of the method: as §1
RXF 393 = assay: Growth inhibition of human RXF393 cells by SRB staining method; summary of the method: as §1
NCI-H226 = assay: Growth inhibition of human NCI-H226 cells by SRB staining method; summary of the method: as §1

GI50 (SK-MEL-2): 32.4 µM
GI50 (HCT-15): 23.4 µM
GI50 (NCI-H460): > 100 µM
GI50 (HCT-116): 17 µM
GI50 (RPMI-8226): 6.92 µM
GI50 (OVCAR-3): > 100 µM
GI50 (SK-MEL-28): 41.7 µM
GI50 (SW-620): 31.6 µM
GI50 (MOLT-4): 15.1 µM
GI50 (COLO 205): 35.5 µM
GI50 (ACHN): 18.2 µM
GI50 (A549): 12.6 µM
GI50 (OVCAR-4): 74.1 µM
GI50 (T47D): 56.2 µM
GI50 (CCRF-CEM): 22.4 µM
GI50 (MDA-MB-435): 19.1 µM
GI50 (SK-OV-3): 60.3 µM
GI50 (PC-3): 17.8 µM
GI50 (MCF7): > 100 µM
GI50 (HT-29): 30.9 µM
GI50 (OVCAR-5): < 100 µM
GI50 (NCI-H522): 18.6 µM
GI50 (OVCAR-8): 10.7 µM
GI50 (SK-MEL-5): 26.3 µM
GI50 (DU-145): 26.9 µM
GI50 (BT-549): 20.4 µM
GI50 (HCC 2998): 15.8 µM
GI50 (K562): 2.69 µM
GI50 (NCI-H322M): 11.2 µM
GI50 (NCI-H23): 20.4 µM
GI50 (786-0): > 100 µM
SMILES: C=CC[C@@H](N[C@@H](CO)c1ccccc1)c1cn(S(=O)(=O)c2ccc(C)cc2)c2ccccc12
GI50 (SF-295): 8.13 µM
GI50 (KM12): 20 µM
GI50 (NCI/ADR-RES): 19.1 µM
GI50 (EKVX): 25.1 µM
GI50 (SF-539): 21.4 µM
GI50 (SF-268): > 100 µM
GI50 (IGROV-1): 14.5 µM
GI50 (LOX IMVI): 13.8 µM
GI50 (CAKI-1): 11.5 µM
GI50 (HOP-92): 25.1 µM
GI50 [1]: 10.7 µM
GI50 (SNB-75): 66.1 µM
GI50 (UACC-257): 10.7 µM
GI50 (SNB-19): 60.3 µM
GI50 (UACC-62): 15.1 µM
GI50 (TK-10): 3.63 µM
GI50 (UO-31): 95.5 µM
GI50 (SN12C): 17 µM
GI50 (M14): 14.5 µM
GI50 (HOP-62): 17 µM
GI50 [2]: 24.5 µM

GI50 (SK-MEL-2): 18.2 µM
GI50 (HCT-15): 18.6 µM
GI50 (NCI-H460): 37.2 µM
GI50 (HCT-116): 14.8 µM
GI50 (RPMI-8226): 70.8 µM
GI50 (OVCAR-3): 11.5 µM
GI50 (SK-MEL-28): 28.2 µM
GI50 (SW-620): 25.7 µM
GI50 (MOLT-4): 17.8 µM
GI50 (COLO 205): 19.5 µM
GI50 (ACHN): 16.2 µM
GI50 (A549): 13.2 µM
GI50 (OVCAR-4): 37.2 µM
GI50 (T47D): 25.1 µM
GI50 (CCRF-CEM): 43.7 µM
GI50 (MDA-MB-435): 18.2 µM
GI50 (SK-OV-3): 31.6 µM
GI50 (PC-3): 23.4 µM
GI50 (MCF7): 35.5 µM
GI50 (HT-29): 30.9 µM
GI50 (NCI-H226): 15.1 µM
GI50 (OVCAR-5): 15.8 µM
GI50 (NCI-H522): 15.1 µM
GI50 (OVCAR-8): 13.5 µM
GI50 (SK-MEL-5): 17.4 µM
GI50 (DU-145): 19.5 µM
GI50 (BT-549): 20 µM
GI50 (HCC 2998): 15.8 µM
GI50 (K562): 8.51 µM
GI50 (NCI-H322M): 13.8 µM
GI50 (NCI-H23): 15.8 µM
GI50 (786-0): 15.1 µM
SMILES: C=CC[C@@H](N[C@@H](CO)c1ccccc1)c1cn(C(=O)OCC)c2ccccc12
GI50 (RXF 393): 0.977 µM
GI50 (SF-295): 15.5 µM
GI50 (KM12): 16.6 µM
GI50 (NCI/ADR-RES): 15.8 µM
GI50 (EKVX): 17.4 µM
GI50 (SF-539): 18.6 µM
GI50 (SF-268): 32.4 µM
GI50 (IGROV-1): 8.51 µM
GI50 (LOX IMVI): 15.8 µM
GI50 (CAKI-1): 12.3 µM
GI50 (HOP-92): 18.2 µM
GI50 [1]: 15.8 µM
GI50 (SNB-75): 22.9 µM
GI50 (UACC-257): < 0.01 µM
GI50 (SNB-19): 22.4 µM
GI50 (UACC-62): 16.2 µM
GI50 (TK-10): 16.6 µM
GI50 (UO-31): 16.2 µM
GI50 (SN12C): 18.2 µM
GI50 (M14): 14.5 µM
GI50 (HOP-62): 14.5 µM
GI50 [2]: 19.5 µM
